Legend:
DU-145 = assay: Cytotoxicity against human DU145 cells after 48 hrs by SRB assay; format: functional, cell-based; details: Homo sapiens, DU-145, 48 h; for CC50: read-out: LC50 (the source's name)
How it was run: (§1)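 Cells grown in RPMI 1640 with 10% FBS and penicillin/streptomycin at 37 °C and 5% CO₂, trypsinized, then seeded at 5 × 10³/well. After 18 h drug-free attachment, samples in DMSO/EtOH/PBS (0.5:0.5:99) were added for 48 h continuous exposure. Cells were fixed with cold TCA (1 h, 4 °C) and stained with SRB (10 min). Tris-solubilized stain read at 490 nm. Triplicate wells, mean ± SD; GI₅₀ derived.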

LNCaP = assay: Cytotoxicity against human LNcaP cells after 48 hrs by SRB assay; format: functional; details: for CC50: read-out: LC50 (the source's name); how it was run: as §1
[1] = Cytotoxicity against human IGROV cells after 48 hrs by SRB assay; format: functional; details: for CC50: read-out: LC50 (the source's name); how it was run: as §1
[2] = Cytotoxicity against human IGROV-ET cells after 48 hrs by SRB assay; format: functional; details: for CC50: read-out: LC50 (the source's name); how it was run: as §1
SK-MEL-28 = assay: Cytotoxicity against human SK-MEL-28 cells after 48 hrs by SRB assay; format: functional, cell-based; details: Homo sapiens, SK-MEL-28, 48 h; for CC50: read-out: LC50 (the source's name); how it was run: as §1
A549 = assay: Cytotoxicity against human A549 cells after 48 hrs by SRB assay; format: functional, cell-based; details: Homo sapiens, A549, 48 h; how it was run: as §1
K562 = assay: Cytotoxicity against human K562 cells after 48 hrs by SRB assay; format: functional; details: K562, 48 h; how it was run: as §1
PANC-1 = assay: Cytotoxicity against human PANC1 cells after 48 hrs by SRB assay; format: functional; details: PANC-1, 48 h; for CC50: read-out: LC50 (the source's name); how it was run: as §1
HT-29 = assay: Cytotoxicity against human HT29 cells after 48 hrs by SRB assay; format: functional, cell-based; details: Homo sapiens, HT-29, 48 h; for CC50: read-out: LC50 (the source's name); how it was run: as §1
LoVo [3] = assay: Cytotoxicity against human LoVo cells after 48 hrs by SRB assay; format: functional; details: for CC50: read-out: LC50 (the source's name)
LoVo [4] = assay: Cytotoxicity against human doxorubicin resistant LoVo cells after 48 hrs by SRB assay; format: functional; details: for CC50: read-out: LC50 (the source's name); how it was run: as §1
SK-BR-3 = assay: Cytotoxicity against human SKBR3 cells after 48 hrs by SRB assay; format: functional; details: SK-BR-3, 48 h; for GI50: read-out: GI50; for CC50: read-out: LC50 (the source's name); how it was run: as §1
HeLa = assay: Cytotoxicity against human HeLa cells after 48 hrs by SRB assay; format: functional; details: read-out: LC50 (the source's name); how it was run: as §1
[5] = Cytotoxicity against human HeLa-APL cells after 48 hrs by SRB assay; format: functional; how it was run: as §1

SMILES | CC50 (DU-145) [nM] | GI50 (LNCaP) [nM] | TGI (LNCaP) [nM] | CC50 (LNCaP) [nM] | GI50 ([1]; read-out: GI50) [nM] | CC50 [1] [nM] | GI50 ([2]; read-out: GI50) [nM] | CC50 [2] [nM] | GI50 (SK-MEL-28; read-out: GI50) [nM] | CC50 (SK-MEL-28) [nM] | LC50 (A549) [nM] | GI50 (A549; read-out: GI50) [nM] | GI50 (PANC-1) [nM] | TGI (PANC-1) [nM] | CC50 (PANC-1) [nM] | GI50 (HT-29) [nM] | TGI (HT-29) [nM] | CC50 (HT-29) [nM] | GI50 (LoVo [3]) [nM] | TGI (LoVo [3]) [nM] | other results
C/C=C1\NC(=O)[C@H](Cc2ccccc2)NC(=O)[C@@H](C(C)C)NC(=O)[C@@H]([C@H](C)CC)NC(=O)[C@H](NC(=O)[C@H](NC(=O)[C@H](CCC(=O)O)NC(=O)[C@H]2CCCN2C(=O)[C@H](NC(=O)[C@@H](NC(=O)[C@@H](NC(=O)[C@H](NC(=O)CCCC(C)C)C(C)C)[C@@H](C)O)C(C)C)C(C)C)[C@H](C)CC)[C@H](C)OC(=O)[C@H](C(C)C)NC1=O | 10200 | 1880 | 3130 | 4360 | 1950 | 3200 | 3540 | 3540 | 5890 | 1980 | 22600 | 1090 | 2500 | 2540 | 2600 | 2670 | 3260 | 4000 | 785 | 692 | TGI [1]: 2530 nM; TGI [2]: 3530 nM; TGI (SK-MEL-28): 4980 nM; TGI (A549): 8950 nM; GI50 (K562): 3320 nM; TGI (K562): 4200 nM; CC50 (K562; read-out: LC50 (the source's name)): 2900 nM; CC50 (LoVo [3]): 1350 nM; CC50 (LoVo [4]): 3590 nM
C/C=C1\NC(=O)[C@H](Cc2ccc([N+](=O)[O-])cc2)NC(=O)[C@@H](C(C)C)NC(=O)[C@@H]([C@H](C)CC)NC(=O)[C@H](NC(=O)[C@H](NC(=O)[C@H](CCCN)NC(=O)[C@H]2CCCN2C(=O)[C@H](NC(=O)[C@@H](NC(=O)[C@@H](NC(=O)[C@H](NC(=O)CC[C@@H](C)CC)C(C)C)[C@@H](C)O)C(C)C)C(C)C)[C@H](C)CC)[C@H](C)OC(=O)[C@H](C(C)C)NC1=O | 561 | 482 | 511 | 669 | 682 | 197 | 1050 | 636 | 188 | 436 | 891 | 562 | 1290 | 1430 | 1580 | 419 | 411 | 409 | 317 | 314 | TGI (DU-145): 3640 nM; GI50 (DU-145; read-out: GI50): 261 nM; GI50 [1]: 417 nM; GI50 [2]: 811 nM; TGI (SK-BR-3): 406 nM; GI50 (SK-BR-3): 366 nM; CC50 (SK-BR-3): 451 nM; GI50 (SK-MEL-28): 235 nM; GI50 (A549): 724 nM; CC50 (LoVo [3]): 311 nM; GI50 (LoVo [4]): 90.4 nM; TGI (LoVo [4]): 141 nM; CC50 (LoVo [4]): 209 nM; CC50 (HeLa): 185 nM; GI50 [5]: 569 nM; LC50 (concentration giving 50% net cell kill) [5]: 783 nM; TGI [5]: 700 nM
C/C=C1\NC(=O)[C@H](Cc2ccc(F)cc2)NC(=O)[C@@H](C(C)C)NC(=O)[C@@H]([C@H](C)CC)NC(=O)[C@H](NC(=O)[C@H](NC(=O)[C@H](CCCN)NC(=O)[C@H]2CCCN2C(=O)[C@H](NC(=O)[C@@H](NC(=O)[C@@H](NC(=O)[C@H](NC(=O)CC[C@@H](C)CC)C(C)C)[C@@H](C)O)C(C)C)C(C)C)[C@H](C)CC)[C@H](C)OC(=O)[C@H](C(C)C)NC1=O | 893 | 514 | 620 | 747 | 812 | 381 | 971 | 649 | 699 | 953 | 1040 | 1010 | 1460 | 1530 | 1580 | 452 | 462 | 479 | 393 | 361 | GI50 (DU-145): 893 nM; GI50 (DU-145; read-out: GI50): 891 nM; GI50 [1]: 558 nM; GI50 [2]: 791 nM; TGI (SK-BR-3): 448 nM; GI50 (SK-BR-3): 519 nM; CC50 (SK-BR-3): 389 nM; GI50 (SK-MEL-28): 819 nM; TGI (A549): 1030 nM; CC50 (LoVo [3]): 330 nM; GI50 (LoVo [4]): 413 nM; TGI (LoVo [4]): 460 nM; CC50 (LoVo [4]): 512 nM; CC50 (HeLa): 2820 nM; GI50 [5]: 737 nM; LC50 (concentration giving 50% net cell kill) [5]: 837 nM; TGI [5]: 786 nM

— ChEMBL document CHEMBL1156597, “Structure-activity relationship of kahalalide F synthetic analogues” (J Med Chem, 2008)
